# Measured values collected from several papers.
# Compare with care: the assays were run in different laboratories.
# Organism: Staphylococcus aureus
# Observed: microbial growth
SMILES,technique,strain,time,notes,MIC
C=CCn1c(-c2ccc(Cl)c(Cl)c2)nc2ccccc21,broth dilution,ATCC43300 MRSA,,drug-resistant strain,64 µg/mL
CCCCCCNC(=S)Nc1cccc(-c2cc(C(=O)OC)no2)c1,broth dilution,ATCC29213,,,> 64 µg/mL
CC1(C)CC[C@]2(C(=O)O)CC[C@]3(C)C(=CC[C@@H]4[C@@]5(C)CC[C@H](O)C(C)(C)[C@@H]5CC[C@]43C)[C@@H]2C1,,83254,,,64 µg/mL
Cc1onc(-c2ccccc2)c1C(=O)N[C@@H]1C(=O)N2[C@@H]1SC(C)(C)[C@@H]2C(=O)O,broth dilution,MRSA,,,32 µg/mL
O=C(CCCCc1ccccc1)CP(=O)(O)O,,ATCC33591 MRSA,,drug-resistant strain,> 200 µg/mL
COC(=O)c1cc(-c2cccc(NC(=S)Nc3ccc(F)cc3F)c2)on1,broth dilution,ATCC29213,,,> 64 µg/mL
C/C(=C\C(=O)OCCCCCCCCC(=O)O)C[C@@H]1OC[C@H](C[C@@H]2O[C@H]2[C@@H](C)[C@H](C)O)[C@@H](O)[C@H]1O,,BAA1556 MRSA,,drug-resistant strain,> 8000 µM
Clc1ccccc1-c1nc2ccccc2[nH]1,broth dilution,ATCC43300 MRSA,,drug-resistant strain,128 µg/mL
CN[C@H](CC(C)C)C(=O)N[C@H]1C(=O)N[C@@H](CC(N)=O)C(=O)N[C@H]2C(=O)N[C@H]3C(=O)N[C@H](C(=O)N[C@H](C(=O)O)c4cc(O)cc(O)c4-c4cc3ccc4O)[C@H](O)c3ccc(c(Cl)c3)Oc3cc2cc(c3O[C@@H]2O[C@H](CO)[C@@H](O)[C@H](O)[C@H]2O[C@H]2C[C@](C)(N)[C@H](O)[C@H](C)O2)Oc2ccc(cc2Cl)[C@H]1O,,BAA2312,,drug-resistant strain,0.78 µg/mL
CC[C@H]1OC(=O)[C@H](C)[C@@H](O[C@H]2C[C@@](C)(OC)[C@@H](O)[C@H](C)O2)[C@H](C)[C@@H](O[C@@H]2O[C@H](C)C[C@H](N(C)C)[C@H]2O)[C@](C)(O)C[C@@H](C)C(=O)[C@H](C)[C@@H](O)[C@]1(C)O,,USA300,,,32 µg/mL
COC(=O)c1cc(-c2cccc(NC(=O)Nc3ccc(Cl)cc3Cl)c2)on1,broth dilution,ATCC29213,,,> 64 µg/mL
COc1cccc(OC)c1C(=O)N[C@@H]1C(=O)N2[C@@H]1SC(C)(C)[C@@H]2C(=O)O,,ATCCBAA1720,,"drug-resistant strain, clinical isolate",> 64 µg/mL
Cc1ccc2[nH]c3c(c2c1)CCCC3NCCc1ccc(O)cc1 (centres unmarked),broth dilution,ATCC29213,,,16 µg/mL
Cc1ccc2nc(-c3cccc([N+](=O)[O-])c3)[nH]c2c1,broth dilution,ATCC43300 MRSA,,drug-resistant strain,64 µg/mL
C[C@H]1COCCN1c1nc(NCc2cccnc2C(F)(F)F)c2cccnc2n1,broth dilution,MRSA,,,128 µg/mL
O=[N+]([O-])c1ccc(-c2nc3cccc(O)c3[nH]2)o1,broth dilution,ATCC700699 MRSA,,drug-resistant strain,2 µg/mL
Cc1ccc2nc(-c3ccc(F)cc3)n(Cc3ccccc3)c2c1,broth dilution,ATCC43300 MRSA,,drug-resistant strain,64 µg/mL
N#CC(C#N)=Cc1ccc(O)c(O)c1,,NCTC8325,,,> 30 µM
COC(=O)c1cc(-c2cccc(NC(=O)Nc3cccc(C#N)c3)c2)on1,broth dilution,ATCC29213,,,> 64 µg/mL
C=C(NC(=O)C(=C)NC(=O)c1csc(C2=N[C@@H]3c4csc(n4)[C@H]4NC(=O)c5csc(n5)[C@H]([C@](C)(O)[C@@H](C)O)NC(=O)[C@H]5CSC(=N5)/C(=C/C)NC(=O)[C@H]([C@@H](C)O)NC(=O)c5csc(n5)[C@]3(CC2)NC(=O)[C@H](C)NC(=O)C(=C)NC(=O)[C@H](C)NC(=O)[C@H]([C@@H](C)CC)N[C@@H]2C=Cc3c([C@H](C)O)cc(nc3[C@H]2O)C(=O)O[C@@H]4C)n1)C(N)=O,,MSSA,,,0.06 µg/mL
CCCCCCCCCCCC(=O)NP(=O)(O)O,,ATCC33591 MRSA,,drug-resistant strain,200 µg/mL
COC(=O)c1cc(-c2cccc(NC(=O)Nc3cccc(Br)c3)c2)on1,broth dilution,ATCC29213,,,> 64 µg/mL
CNC(=O)c1cc(Sc2ccc(NC(=S)Nc3ccc(Cl)c(C(F)(F)F)c3)cc2)ccn1,,NCTC8325,,,3 µM
COC(=O)c1cc(-c2cccc(NC(=S)Nc3cccc(Br)c3)c2)on1,broth dilution,ATCC29213,,,> 64 µg/mL
Cc1ccc2nc(-c3ccncc3)[nH]c2c1,broth dilution,ATCC43300 MRSA,,drug-resistant strain,128 µg/mL
COC(=O)c1cc(-c2cccc(NC(=S)NC3CCCCC3)c2)on1,broth dilution,ATCC29213,,,> 64 µg/mL
CC(=O)c1ccc(NC(=O)Nc2ccc(Cl)c(C(F)(F)F)c2)cc1,,NCTC8325,,,30 µM
CN[C@H](CC(C)C)C(=O)N[C@H]1C(=O)N[C@@H](CC(N)=O)C(=O)N[C@H]2C(=O)N[C@H]3C(=O)N[C@H](C(=O)N[C@H](C(=O)O)c4cc(O)cc(O)c4-c4cc3ccc4O)[C@H](O)c3ccc(c(Cl)c3)Oc3cc2cc(c3O[C@@H]2O[C@H](CO)[C@@H](O)[C@H](O)[C@H]2O[C@H]2C[C@](C)(N)[C@H](O)[C@H](C)O2)Oc2ccc(cc2Cl)[C@H]1O,,147,,clinical isolate,0.59 µM
CCC1C(=NOCc2cc(-c3ccc(Cl)cc3)no2)CC(c2ccccc2)OC1c1ccccc1 (centres unmarked),broth dilution,MTCC96,24 h,,50 µg/mL
Oc1ccccc1-c1nc2ccccc2[nH]1,broth dilution,ATCC43300 MRSA,,drug-resistant strain,256 µg/mL
CCCCCCCCCC(=O)N[C@@H](Cc1c[nH]c2ccccc12)C(=O)N[C@H](CC(N)=O)C(=O)N[C@@H](CC(=O)O)C(=O)N[C@@H]1C(=O)NCC(=O)N[C@@H](CCCN)C(=O)N[C@@H](CC(=O)O)C(=O)N[C@H](C)C(=O)N[C@@H](CC(=O)O)C(=O)NCC(=O)N[C@H](CO)C(=O)N[C@@H]([C@H](C)CC(=O)O)C(=O)N[C@@H](CC(=O)c2ccccc2N)C(=O)O[C@@H]1C,broth dilution,USA300,,drug-resistant strain,0.5 µg/mL
CSc1ccc(-c2nc3ccc(C)cc3[nH]2)cc1,broth dilution,ATCC43300 MRSA,,drug-resistant strain,32 µg/mL
O=C(Nc1cccc(-c2cc(C(=O)O)no2)c1)Nc1ccc(Cl)c(Cl)c1,broth dilution,ATCC29213,,,> 64 µg/mL
Cc1ccc2nc(-c3ccc(N(C)C)cc3)[nH]c2c1,broth dilution,ATCC43300 MRSA,,drug-resistant strain,128 µg/mL
CCCCCCCCCCCC(=O)C(F)(F)P(=O)(O)O,,ATCC33591 MRSA,,drug-resistant strain,> 200 µg/mL
